# Test results as given in ChEMBL document CHEMBL4673340 (J Med Chem, 2020).
# Calls of active or inactive are those of the source. The calls are words filed in the database; no cut-off is given here.
# How the values were obtained:
# [1] = Half life in Beagle dog at 1 mg/kg, iv by LC-MS/MS analysis; assay type: ADME, organism-based, Canis lupus familiaris; settings: in vivo
# Summary of the method: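 Three Beagle dogs; iv dose 1 mg/kg in 25% DMA in water; oral dose 2 mg/kg in 0.5% CMC-Na. Plasma drug concentrations are measured by LC–MS/MS. Values are the mean of three dogs.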
# [2] = Cmax in Sprague-Dawley rat at 5 mg/kg, po by LC-MS/MS analysis; settings: in vivo
# BCRP = BCRP (Homo sapiens, UniProt Q9UNQ0); experiment: Inhibition of BCRP (unknown origin) at 30 uM; settings: not told
# [3] = AUC ( 0 to infinity) in Sprague-Dawley rat at 5 mg/kg, po by LC-MS/MS analysis; settings: in vivo
# NCI-H209 [4] = experiment: Potentiation of TMZ-induced antitumor activity against human NCI-H209 cells xenografted in BALB/c nude mouse assessed as tumor relapse rate at […], po BID for 28 days and co-treated with 50 mg/kg, po QD TMZ for 5 consecutive days at start of study and again 14 days later and measured after 68 days; assay type: functional, organism-based; settings: time 28.0 day
# [5] = Oral bioavailability in ICR mouse at 10 mg/kg by LC-MS/MS analysis; assay type: ADME, organism-based; settings: in vivo
# Summary of the method: (§1)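 Three ICR mice per arm. iv dose 1 mg/kg in 5% DMA in water; oral dose 10 mg/kg in 0.5% MC. Plasma was processed by protein precipitation, diluted with water and quantified by LC-MS/MS (C18 column, acetonitrile/0.1% formic acid gradient). Values are means of three animals.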
# [6] = Ratio of drug level in brain to plasma of C57BL/6 mouse brain at 10 mg/kg, po after 2 hrs; assay type: ADME, organism-based
# Summary of the method: (§2)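 C57BL/6 mice were given 10 mg/kg po in 0.5% MC and sampled at 1, 2 and 4 h. Brain was homogenized in 3 volumes of saline, and brain and plasma were protein-precipitated with acetonitrile, then measured by LC-MS/MS. Brain (ng/g) was expressed as a percentage of plasma (ng/mL). Values are means of three mice.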
# [7] = AUC (0 to infinity) in ICR mouse at 1 mg/kg, iv by LC-MS/MS analysis; assay type: ADME, organism-based; set-up: route intravenous, time infinity, dose 1 mg/kg; settings: in vivo
# Summary of the method: (§3)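 Male/female unspecified ICR mice, n=3 per route. Intravenous 1 mg/kg in 5% DMA in water; oral 10 mg/kg in 0.5% MC. Plasma is processed by protein precipitation and analysed by LC–MS/MS using an acetonitrile/0.1% formic acid gradient. Values are means of the three animals.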
# [8] = Toxicity in BALB/c nude mouse xenografted with human NCI-H209 cells assessed as drug tolerability at […], po BID for 28 days and co-treated with 50 mg/kg, po QD TMZ for 5 consecutive days at start of study and again 14 days later relative to TMZ alone; assay type: organism-based; settings: in vivo, dose 0.75 mg/kg, time 28 day
# [9] = Drug level in C57BL/6 mouse plasma at 10 mg/kg, po after 4 hrs; assay type: ADME, organism-based
# Summary of the method: (§4)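 C57BL/6 mice (n=3) dosed orally at 10 mg/kg in 0.5% MC. Plasma and brain are sampled at 1, 2 and 4 h. Brain is homogenized in 3 volumes of saline, then acetonitrile protein precipitation; plasma is likewise precipitated. Both are analysed by LC–MS/MS and reported as means.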
# Cytochrome P450 1A2 = Cytochrome P450 1A2 (Homo sapiens, UniProt P05177); experiment: Inhibition of CYP1A2 (unknown origin); assay type: ADME
# MDA-MB-231 = experiment: Antiproliferation activity against human MDA-MB-231 cells incubated for 7 days by CellTiter-Glo luminescent cell viability assay; assay type: functional, cell-based; settings: MDA-MB-231, 168 h
# Summary of the method: (§5)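 Seeding density is set per line for log growth over 7 days. Cells attach 16 h, then are treated in duplicate with a 10-point dilution series for 7 days. CellTiter-Glo luminescence (ATP) is read, and viability is expressed relative to mock-treated control. EC50 is the mean of three independent experiments run in triplicate.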
# [10] = Unbound fraction in human plasma; assay type: ADME, cell-free
# [11] = Drug level in C57BL/6 mouse plasma at 10 mg/kg, po after 1 hrs; assay type: ADME, organism-based; summary of the method: as §4
# Cytochrome P450 3A4 = Cytochrome P450 3A4 (Homo sapiens, UniProt P08684); experiment: Inhibition of CYP3A4 (unknown origin); assay type: ADME
# Cytochrome P450 2C9 = Cytochrome P450 2C9 (Homo sapiens, UniProt P11712); experiment: Inhibition of CYP2C9 (unknown origin); assay type: ADME
# [12] = AUC (0 to infinity) in ICR mouse at 10 mg/kg, po by LC-MS/MS analysis; assay type: ADME, organism-based; set-up: time infinity, route oral, dose 10 mg/kg; settings: in vivo; summary of the method: as §3
# [13] = Unbound fraction in dog plasma; assay type: ADME, cell-free, Canis lupus familiaris
# [14] = molecular target: Protein mono-ADP-ribosyltransferase PARP6 (Homo sapiens, UniProt Q2NL67); experiment: Inhibition of PARP-6 (unknown origin) pre-incubated for 30 mins before addition of activated DNA and NAD by chemiluminescent assay
# Summary of the method: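 Chemiluminescent kit assay. Histone-coated wells were incubated for 30 min with the PARP isoform and increasing inhibitor concentrations. A substrate mix of NAD plus biotinylated NAD with activated DNA was then added. The biotinylated PARylation product was read with streptavidin-HRP and HRP substrate. IC50 was taken from residual enzyme activity across the concentration series.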
# [15] = AUC (0 to infinity) in Sprague-Dawley rat at 2 mg/kg, iv by LC-MS/MS analysis; assay type: ADME, organism-based; set-up: time infinity, route intravenous, dose 2 mg/kg; settings: in vivo
# Summary of the method: (§6)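 Sprague-Dawley rats (n=3) get 2 mg/kg iv formulated in 38% DMA in water. Plasma is protein-precipitated and quantified by LC–MS/MS (C18, acetonitrile/0.1% formic acid gradient). Parameters are means of the three rats.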
# [16] = Tmax in ICR mouse at 10 mg/kg, po by LC-MS/MS analysis; assay type: ADME, organism-based; settings: in vivo; summary of the method: as §1
# [17] = Drug level in C57BL/6 mouse brain at 10 mg/kg, po after 2 hrs; assay type: ADME, organism-based; settings: read-out: Drug uptake; summary of the method: as §4
# [18] = Volume of distribution at steady state in ICR mouse at 1 mg/kg, iv by LC-MS/MS analysis; assay type: ADME, organism-based; settings: in vivo, read-out: Vdss; summary of the method: as §1
# HCC1395 = experiment: Antiproliferation activity against human HCC1395 cells expressing BRCA1 mutant incubated for 7 days by CellTiter-Glo luminescent cell viability assay; assay type: functional, cell-based; settings: HCC1395, 168 h; summary of the method: as §5
# [19] = Ratio of drug level in brain to plasma of C57BL/6 mouse brain at 10 mg/kg, po after 1 hrs; assay type: ADME, organism-based; summary of the method: as §2
# [20] = Clearance in Sprague-Dawley rat at 2 mg/kg, iv by LC-MS/MS analysis; assay type: ADME, organism-based; settings: in vivo; summary of the method: as §6
# [21] = Apparent permeability from apical to basolateral side in human Caco-2 cells; assay type: ADME, cell-based
# [22] = Oral bioavailability in Beagle dog at 2 mg/kg by LC-MS/MS analysis; assay type: ADME, organism-based, Canis lupus familiaris; settings: in vivo
# Summary of the method: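 Beagle dogs, three per group. iv 1 mg/kg in 25% DMA in water; oral 2 mg/kg. Values are means of three dogs.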
# NCI-H209 [23] = experiment: Potentiation of TMZ-induced antitumor activity against human NCI-H209 cells xenografted in BALB/c nude mouse assessed as PR rate at […], po BID for 28 days and co-treated with 50 mg/kg, po QD TMZ for 5 consecutive days at start of study and again 14 days later; assay type: functional; settings: time 28 day
# Cytochrome P450 3A4, sequence (P08684 whole entry): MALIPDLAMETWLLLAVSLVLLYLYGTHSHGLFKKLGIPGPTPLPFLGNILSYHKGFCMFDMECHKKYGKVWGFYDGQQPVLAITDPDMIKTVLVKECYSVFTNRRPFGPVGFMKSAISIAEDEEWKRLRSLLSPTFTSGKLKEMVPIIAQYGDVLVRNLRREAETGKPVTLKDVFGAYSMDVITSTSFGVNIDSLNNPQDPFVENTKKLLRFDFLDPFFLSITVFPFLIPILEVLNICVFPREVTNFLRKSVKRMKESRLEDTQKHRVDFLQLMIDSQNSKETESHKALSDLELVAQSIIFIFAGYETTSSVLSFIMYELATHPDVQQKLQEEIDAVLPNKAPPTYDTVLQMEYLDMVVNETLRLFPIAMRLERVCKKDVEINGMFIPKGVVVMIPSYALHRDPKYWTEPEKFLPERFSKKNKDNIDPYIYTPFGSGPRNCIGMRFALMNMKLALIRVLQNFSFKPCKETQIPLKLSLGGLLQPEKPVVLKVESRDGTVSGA
# BCRP, sequence (Q9UNQ0 whole entry): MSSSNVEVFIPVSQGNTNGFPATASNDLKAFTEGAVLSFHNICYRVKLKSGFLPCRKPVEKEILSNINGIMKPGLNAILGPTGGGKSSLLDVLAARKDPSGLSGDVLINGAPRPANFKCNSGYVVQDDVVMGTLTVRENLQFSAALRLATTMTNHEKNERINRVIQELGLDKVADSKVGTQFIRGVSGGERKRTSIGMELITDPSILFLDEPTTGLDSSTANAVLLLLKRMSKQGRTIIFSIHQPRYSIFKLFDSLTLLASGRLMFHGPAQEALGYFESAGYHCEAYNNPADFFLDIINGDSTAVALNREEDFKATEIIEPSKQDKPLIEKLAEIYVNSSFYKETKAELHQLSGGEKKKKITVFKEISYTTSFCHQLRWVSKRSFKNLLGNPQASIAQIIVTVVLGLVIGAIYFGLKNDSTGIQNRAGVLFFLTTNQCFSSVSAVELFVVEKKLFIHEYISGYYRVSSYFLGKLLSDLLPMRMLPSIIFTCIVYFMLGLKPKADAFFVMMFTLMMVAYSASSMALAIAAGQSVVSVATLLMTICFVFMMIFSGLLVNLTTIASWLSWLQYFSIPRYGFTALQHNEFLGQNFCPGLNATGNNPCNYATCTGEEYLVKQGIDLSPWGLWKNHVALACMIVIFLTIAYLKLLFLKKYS
# Protein mono-ADP-ribosyltransferase PARP6, sequence (Q2NL67 whole entry, canonical isoform): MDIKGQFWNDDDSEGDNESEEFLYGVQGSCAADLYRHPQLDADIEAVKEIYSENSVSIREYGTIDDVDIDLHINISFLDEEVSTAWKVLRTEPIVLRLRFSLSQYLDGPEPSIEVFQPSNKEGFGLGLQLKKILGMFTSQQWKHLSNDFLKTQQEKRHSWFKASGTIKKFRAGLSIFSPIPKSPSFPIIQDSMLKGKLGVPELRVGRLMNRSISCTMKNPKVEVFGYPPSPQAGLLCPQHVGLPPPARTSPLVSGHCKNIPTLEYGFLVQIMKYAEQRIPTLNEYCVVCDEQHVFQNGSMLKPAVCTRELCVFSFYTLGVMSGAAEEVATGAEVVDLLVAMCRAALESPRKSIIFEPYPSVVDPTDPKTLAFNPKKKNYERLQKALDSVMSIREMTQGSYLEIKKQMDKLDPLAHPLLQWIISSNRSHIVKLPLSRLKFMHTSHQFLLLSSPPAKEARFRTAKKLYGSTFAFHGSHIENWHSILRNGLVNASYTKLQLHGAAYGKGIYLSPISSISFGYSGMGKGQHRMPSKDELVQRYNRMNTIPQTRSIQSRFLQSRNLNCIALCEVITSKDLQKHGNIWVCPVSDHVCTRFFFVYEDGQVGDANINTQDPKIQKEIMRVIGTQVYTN
# Cytochrome P450 1A2, sequence (P05177 whole entry): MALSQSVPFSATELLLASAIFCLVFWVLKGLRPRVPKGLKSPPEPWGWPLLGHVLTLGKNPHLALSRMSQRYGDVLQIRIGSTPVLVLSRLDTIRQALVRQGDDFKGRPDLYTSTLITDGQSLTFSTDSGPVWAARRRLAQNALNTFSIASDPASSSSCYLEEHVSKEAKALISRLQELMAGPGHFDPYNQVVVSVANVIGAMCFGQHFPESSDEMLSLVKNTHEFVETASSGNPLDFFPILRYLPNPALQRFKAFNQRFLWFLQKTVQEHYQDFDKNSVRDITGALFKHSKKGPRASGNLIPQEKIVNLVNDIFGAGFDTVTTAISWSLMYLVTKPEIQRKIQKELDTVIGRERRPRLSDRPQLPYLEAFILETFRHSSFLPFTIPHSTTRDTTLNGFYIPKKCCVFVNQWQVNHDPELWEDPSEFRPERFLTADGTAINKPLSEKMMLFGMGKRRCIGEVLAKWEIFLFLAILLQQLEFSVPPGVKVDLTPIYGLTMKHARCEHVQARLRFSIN
# Cytochrome P450 2C9, sequence (P11712 whole entry): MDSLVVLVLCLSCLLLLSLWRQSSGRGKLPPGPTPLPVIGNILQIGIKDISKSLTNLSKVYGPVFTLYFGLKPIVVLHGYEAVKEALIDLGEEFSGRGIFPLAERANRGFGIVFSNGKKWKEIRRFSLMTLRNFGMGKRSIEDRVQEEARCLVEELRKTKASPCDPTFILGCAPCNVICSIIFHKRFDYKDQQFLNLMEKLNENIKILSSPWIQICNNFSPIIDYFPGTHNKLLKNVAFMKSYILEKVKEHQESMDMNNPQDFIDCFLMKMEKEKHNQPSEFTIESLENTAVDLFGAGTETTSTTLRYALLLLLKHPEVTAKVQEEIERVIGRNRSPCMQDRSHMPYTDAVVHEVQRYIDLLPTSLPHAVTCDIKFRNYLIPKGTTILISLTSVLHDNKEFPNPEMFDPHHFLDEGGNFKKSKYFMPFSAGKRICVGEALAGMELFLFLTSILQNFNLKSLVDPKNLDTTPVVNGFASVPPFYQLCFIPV
compound,measurement,setting,value
C[C@]12CCCN1CC1=NNC(=O)c3cc(F)cc4[nH]c2c1c34 [PAMIPARIB],half-life,[1],2.07 h
same,Cmax,[2],861 ng/mL
same,inhibition at 30 µM,BCRP,43%
same,AUC(0-inf),[3],3470 ng·h/mL
same,Activity,NCI-H209 [4],Active
same,F,[5],98.7%
same,BPR,[6],18.9%
same,AUC,[7],1757 ng·h/mL
same,Activity,[8],Non-Toxic
same,concentration at 4 h,[9],707 ng/mL
same,IC50,Cytochrome P450 1A2,> 10 µM
same,EC50,MDA-MB-231,> 10 µM
same,fraction unbound,[10],0.043
same,concentration at 1 h,[11],3530 ng/mL
same,IC50,Cytochrome P450 3A4,> 10 µM
same,IC50,Cytochrome P450 2C9,> 10 µM
same,AUC,[12],5521 ng·h/mL
same,fraction unbound,[13],0.21
same,IC50,[14],> 100 µM
same,AUC(0-inf),[15],1480 ng·h/mL
same,Tmax,[16],0.583 h
same,concentration at 2 h,[17],252 ng/g
same,Vd,[18],5.65 L/kg
same,EC50,HCC1395,0.0425 µM
same,BPR,[19],17.4%
same,clearance,[20],22.7 mL/min/kg
same,Papp A→B,[21],30.3 ×10⁻⁶ cm/s
same,bioavailability,[22],72.6%
same,Activity,NCI-H209 [23],50%
